Compound activity as filed in PubChem.
TAAR1 ag = human TAAR1 agonism. Q96RJ0. CHO RD-HGA16 TAAR1, Fluo-8 calcium fluorescence; vehicle wells 0%, saturating PEA agonist 100%. activation, % at 3 µM. hit rate 0.99% among 360,000. AID 624467;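 active means activation above the mean activation of all test compounds in the run plus 3 SD, cut at about 38% in these data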
Target sequence (Q96RJ0 whole entry, looked up): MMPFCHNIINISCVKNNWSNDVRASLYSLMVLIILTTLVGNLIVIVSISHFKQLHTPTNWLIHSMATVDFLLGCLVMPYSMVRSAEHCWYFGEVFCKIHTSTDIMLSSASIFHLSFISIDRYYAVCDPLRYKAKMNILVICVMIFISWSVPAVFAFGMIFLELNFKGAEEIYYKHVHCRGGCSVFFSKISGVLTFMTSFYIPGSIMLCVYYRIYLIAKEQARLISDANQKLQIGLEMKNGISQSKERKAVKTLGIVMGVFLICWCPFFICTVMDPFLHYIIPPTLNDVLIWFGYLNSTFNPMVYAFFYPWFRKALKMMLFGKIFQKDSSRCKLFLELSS
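Test system: RD-HGA16 (CHO) cells co-expressing Gα16 and hTAAR1; dosing: one-point dosing at 3 µM (nominal); timing: 17-24 h seeding, 75 min 37 °C dye, 30 min RT; signal: kinetic Fluo-8 calcium fluorescence; read-out basis: % activation relative to PEA EC100 response; controls: DMSO and PEA EC100; replicates: n 1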
DAGLB inhibitor = blocks human DAGLB lipase activity | HEK293T DAGLB membrane lysate, EnzChek fluorogenic substrate | inhibition, % at 5.17 µM | hit rate 0.059% among 340,000; in the data active means inhibition above about 34%
GPR7 antag = antagonists of human GPR7 (neuropeptides B/W receptor 1) | GPR7-expressing cells, fluorescence antagonist assay | inhibition, % at 4.4 µM | hit rate 1.1% among 290,000 | AID 1861; in the data active means inhibition above about 16%, passing the limit was not always enough;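 further: cells stimulated with the agonist NPW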
Target sequence (P48145 whole entry, looked up): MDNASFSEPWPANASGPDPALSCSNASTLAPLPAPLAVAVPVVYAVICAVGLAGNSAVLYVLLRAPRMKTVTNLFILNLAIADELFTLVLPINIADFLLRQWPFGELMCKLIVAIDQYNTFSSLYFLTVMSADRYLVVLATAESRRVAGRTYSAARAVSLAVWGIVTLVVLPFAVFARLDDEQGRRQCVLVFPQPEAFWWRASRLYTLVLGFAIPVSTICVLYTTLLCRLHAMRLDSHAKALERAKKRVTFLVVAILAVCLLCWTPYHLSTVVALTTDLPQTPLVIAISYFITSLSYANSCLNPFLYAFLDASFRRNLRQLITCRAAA
TAAR1 antag = human TAAR1 antagonism | AID 624466 | CHO RD-HGA16 TAAR1, Fluo-8 calcium fluorescence, antagonist | Q96RJ0 | hit rate 1.5% among 360,000 | inhibition, % at 3 µM;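 active means inhibition above a per-plate cutoff, the mean inhibition of test compounds on that plate plus 3 SD, cut at about 49% in these data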
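Test system: RD-HGA16 CHO cells with stable hTAAR1 and Gα16 / Probe or stimulus: EC80 β-phenethylamine stimulus / Times: seeding 17-24 h prior, 75-min 37 °C, 30-min RT dye loading / Detection: Fluo-8 calcium-sensitive fluorescence / Read-out basis: % inhibition scaled between DMSO and EC80 PEA controls / Repeats: singlicate, one well per test compound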
MPTP inh = blocks calcium-induced mitochondrial swelling; isolated mouse mitochondria, Ca2+ swelling absorbance, 30 min; inhibition, % at 10 µM; hit rate 1.4% among 360,000; AID 602449;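 active means inhibition of 50% or more, scaled per plate between neutral and stimulator controls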
Rh123 counter = mitochondrial membrane potential, counter-screen. shares compounds with MPTP inh. isolated mitochondria, Rhodamine 123 fluorescence. inhibition, % at 10 µM. hit rate 78% among 5,000; in the data active means inhibition above about 22%
MPTP abs DR = MPTP inhibition, dose response swelling confirmation; hit rate 58% among 780; IC50, µM; isolated mitochondria swelling, absorbance; shares compounds with MPTP inh; in the data active means IC50 below about 20 µM
MPTP cs DR = active in counter-screen for permeability transition pore inhibitors | shares compounds with MPTP inh | isolated mitochondria counterscreen, fluorescence read-out | IC50, µM | hit rate 49% among 780 | AID 651564; in the data active means IC50 below about 80 µM
Of the large screens only hits and unclear results are named; the others gave an inactive call (follow-up assays come after a bar, where shown). Sampled rows, rich in hits. Any-hit rate of the full collection: about 4%.

CC(C)CN(Cc1cc(=O)oc2cc(-c3ccccc3)c(O)cc12)CC(C)C	MPTP inh 93 | Rh123 counter 85
CCOC(=O)C1=CCN(S(=O)(=O)c2ccccc2C)C1c1ccc(Cl)c(Cl)c1 (stereo unspecified)	none (no result: DAGLB inhibitor, GPR7 antag)
CC1(C)CC(N2CCN(c3ccccc3)CC2)=CC(=[N+]2CCCC2)C1	none
CCCCN1C(=O)C(CC(=O)NC(c2ccccc2)c2ccccc2)CC(C(=O)N2CCCCCC2)=C1C (stereo unspecified)	none (no result: DAGLB inhibitor, GPR7 antag)
c1ccc2sc(-n3cc(C4CCCCC4)nn3)nc2c1	none (no result: DAGLB inhibitor, GPR7 antag)
Cc1ccc(S(=O)(=O)N[C@H](C(=O)NC2CCC(C)CC2)C(C)C)cc1 (stereo partly specified)	none (no result: GPR7 antag)
COc1ccc(Cl)cc1N1CCN(CCNC(=O)Nc2ccccc2C)CC1	MPTP inh 93.8 | Rh123 counter inactive | MPTP abs DR inactive | MPTP cs DR 32.1
COc1ccc(-c2ccc3nncn3c2)cn1	none (no result: DAGLB inhibitor, GPR7 antag)
CC(CC(=O)Nc1ccc(Cl)c([N+](=O)[O-])c1)c1ccccc1 (stereo unspecified)	MPTP inh 105.2 | Rh123 counter 89.5
O=S(=O)(NCC1CCCO1)c1ccccc1 (stereo unspecified)	none
COc1cccc(-n2ccnc2SCC(=O)Nc2ccccc2)c1	none
CCN(CC)CCN(C)C(=O)c1[nH]c(C(F)(F)F)nc1-c1ccccc1	none (no result: DAGLB inhibitor, GPR7 antag)
Cc1ccc(C(=O)Nc2cccc(C(F)(F)F)c2)cc1Nc1cnccn1	none (no result: GPR7 antag)
COc1ccc(CCc2nnc(CCC(=O)N(C)Cc3ccnc4ccccc34)o2)cc1	MPTP inh 79 | Rh123 counter 30
O=C(CCSCc1ccc(Cl)cc1)NCCc1ccccc1	none
COc1ccc(/C=C/C(=O)Nc2cccc(S(=O)(=O)NC3=NCCCCC3)c2)cc1	none
Cc1nc(N2CCCCC2C)c2c(C)c(C(=O)Nc3cccc(C(F)(F)F)c3)sc2n1 (stereo unspecified)	MPTP inh 70 | Rh123 counter 41
O=C1C(=O)c2ccccc2C(O)=C1C1CCC(c2ccc(Cl)cc2)CC1 (stereo unspecified)	MPTP inh 101.8 (no result: GPR7 antag) | Rh123 counter 92.9
O=C(Nc1ccc(Cl)cc1)Nc1cc(S(=O)(=O)N2CCOCC2)ccc1N1CCCC1	MPTP inh 70.9 | Rh123 counter 73.0
O=S(=O)(c1ccc(Oc2ccc(F)c(Cl)c2)nc1)N1CCOCC1	none (no result: GPR7 antag)
CCCCc1c(-c2ccccc2OC)ncn1C(C)c1ccccc1 (stereo unspecified)	none (no result: DAGLB inhibitor, GPR7 antag, MPTP inh)
NCCCn1c(C(=O)c2ccc(Cl)cc2)c2ccc(C(F)(F)F)cc2[n+]1[O-]	MPTP inh 65 (no result: GPR7 antag) | Rh123 counter inactive | MPTP abs DR 8.7 | MPTP cs DR inactive
O=C(Cc1ccc(NC(=O)C2CCCN(C(=O)C3CCC3)C2)cc1)Nc1cccc(C(=O)N2CCCCC2)c1 (stereo unspecified)	none (no result: GPR7 antag)
COC(=O)c1ccc2nc(Nc3nc4c(F)cc(F)cc4s3)sc2c1	MPTP inh 101 | Rh123 counter 64
COCCN(C(=O)COC(=O)C1CCC(C(C)(C)C)CC1)c1c(N)n(Cc2ccccc2)c(=O)[nH]c1=O (stereo unspecified)	none (no result: GPR7 antag)
O=C(Nc1ccncc1)c1cccc(F)c1	none
Cc1cccc(C(=O)N2CCc3cc(-c4csc(NC(=O)CN5CCCC5)n4)ccc32)c1	MPTP inh 86 | Rh123 counter inactive | MPTP abs DR inactive | MPTP cs DR 37
CCOC(=O)N1CCN(S(=O)(=O)c2ccc(C(=O)Nc3nc4ccc(F)cc4s3)cc2)CC1	MPTP inh 62 | Rh123 counter inactive | MPTP abs DR inactive | MPTP cs DR 6.3
COc1ccc(Cl)cc1C(=O)Nc1ccc(CN2CCCCC2)cc1	MPTP inh 56.8 | Rh123 counter inactive | MPTP abs DR 7.12 | MPTP cs DR inactive
O=C1CCc2cccc(O)c2N1	none (no result: GPR7 antag)
Cc1nc(N2CCCCC2)c2c(C)c(C(=O)Nc3cccc(C(F)(F)F)c3)sc2n1	MPTP inh 84 | Rh123 counter 49
COCCNC(=S)N(C)[C@H]1C[C@H]2c3[nH]c4c(-c5ccccc5)cccc4c3CCN2C(=O)[C@H]1[C@H](C)O	none (no result: DAGLB inhibitor, GPR7 antag, MPTP inh)
O=C(c1ccc(O)cc1)c1ccc(C(=O)c2ccc(O)cc2)cc1	MPTP inh 69 | Rh123 counter 34
CN(C)CCCN(C(=O)c1ccc2c(c1)CCCC2)c1nc2ccc(Cl)cc2s1	MPTP inh 90 | Rh123 counter inactive
N#CNC(=Nc1cccc(F)c1)SCc1ccccc1F	MPTP inh 77.3 | Rh123 counter 90.9
Fc1cccc(CCN2CCNC[C@@H]2c2ccccc2)c1	none (no result: GPR7 antag)
COCc1[nH]nc2c1C(c1ccccc1)N(Cc1ccccc1)C2=O (stereo unspecified)	none (no result: DAGLB inhibitor, GPR7 antag, MPTP inh)
O=C(CSc1nnc(Cn2nnc3ccccc32)o1)N(Cc1ccc(F)cc1)c1ccccc1	MPTP inh 85 | Rh123 counter 94
Cc1nc2ccccn2c1-c1csc(Nc2cccc(C(=O)O)c2)n1	none
O=c1[nH]nc(Cc2ccc(-c3cccc(Cl)c3)o2)c2ccccc12	MPTP inh 83.6 | Rh123 counter 83.1
COc1ccc(NS(=O)(=O)c2ccc(-c3coc(C)n3)cc2)cc1OC	MPTP inh 98 | Rh123 counter 83
C=CCC[C@H](Cc1ccc(F)cc1)C(=O)OC[C@H](Cc1c[nH]c2ccccc12)NC(=O)[C@@H](CC=C)CC(=O)N[C@@H](CO)Cc1ccccc1	none (no result: GPR7 antag)
Cc1cccc(OCc2nc(C#N)c(N3CCCC3)o2)c1	none
Cc1cccc(Nc2nc(N)c([N+](=O)[O-])c(N3CC(C)CC(C)C3)n2)c1 (stereo unspecified)	MPTP inh 56 | Rh123 counter inactive | MPTP abs DR inactive | MPTP cs DR 63
O=C(c1nn(Cc2ccccc2)c(=O)c2ccccc12)N1CCc2ccccc2C1	none
COc1ccc(NC(=O)C2Cc3c(-c4ccc(Cl)cc4)ccnc3O2)cc1OC (stereo unspecified)	MPTP inh 69.9 (no result: DAGLB inhibitor, GPR7 antag) | Rh123 counter 79.8
CC(C)C[C@H]1CNC(=O)C(=O)N1C[C@@H]1CCCN1C[C@H](Cc1ccccc1)N1C[C@H](CC(C)C)N(CC2CCCCC2)C(=O)C1=O	none (no result: DAGLB inhibitor, GPR7 antag, MPTP inh)
CCOC(=O)/C(C#N)=C1/C=C(C)NC(c2ccccc2O)=N1	MPTP inh 94.3 | Rh123 counter 88.6
CCOC(=O)c1ccc(S(=O)(=O)N2CCN(S(=O)(=O)CC)CC2)cc1	MPTP inh 60 | Rh123 counter inactive | MPTP abs DR inactive | MPTP cs DR inactive
CC(C)[C@H](NC(=O)OC(C)(C)C)c1nnc(SCC(=O)Nc2ccc(Br)cc2)o1	MPTP inh 82.2 | Rh123 counter 53.4
